Key:
Homo sapiens [1] = test: Toxicity in patient with severe malaria assessed as effect on respiratory rate at 3 to 12 g, iv for 30 mins via infusion pump measured during drug infusion; format: organism-based; details: in vivo, 0.5 h
Homo sapiens [2] = test: Toxicity in patient with severe malaria assessed as decrease of diastolic blood pressure at 3 to 6 g, iv for 30 mins via infusion pump; format: organism-based, Artery; details: in vivo, 0.5 h
In short: (§1)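 In adults with malaria on IV quinine, 10 per dose, systolic and diastolic blood pressure were recorded at baseline and immediately at the end of a 30-min IV L-arginine infusion (in saline, 10% or less). They were followed afterward to check return to baseline. Mean change was given with 95% CI and P value.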

[3] = Plasma concentration in patient with severe malaria at 6 g, iv for 30 mins via infusion pump; format: ADME, organism-based; details: human
In short: (§2)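 Adults with moderately severe malaria, all on IV quinine, were placed in groups of 10 per dose. L-arginine was diluted in normal saline to 10% or less and given IV through an antecubital cannula over 30 min. Plasma was taken at 8–11 time points up to 24 h, separated within 30 min and stored at −70°C. Samples were ethanol-deproteinized with norleucine as internal standard, AccQFluor-derivatized and measured by HPLC. Peak was taken after the end of infusion.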

Homo sapiens [4] = test: Toxicity in patient with severe malaria assessed as effect on pulse rate at 3 to 12 g, iv for 30 mins via infusion pump measured after drug infusion; format: organism-based; details: in vivo, 0.5 h
Homo sapiens [5] = test: Toxicity in patient with severe malaria assessed as decrease of systolic blood pressure at 3 to 6 g, iv for 30 mins via infusion pump; format: organism-based, Artery; details: in vivo, 0.5 h; in short: as §1
Homo sapiens [6] = test: Toxicity in patient with severe malaria assessed as effect on respiratory rate at 3 to 12 g, iv for 30 mins via infusion pump measured after drug infusion; format: organism-based; details: in vivo, 0.5 h
Homo sapiens [7] = test: Toxicity in patient with severe malaria assessed as pain at drug infusion site at 3 to 12 g, iv for 30 mins via infusion pump; format: organism-based; details: in vivo, 0.5 h
Homo sapiens [8] = test: Toxicity in patient with severe malaria assessed as effect on pulse rate at 3 to 12 g, iv for 30 mins via infusion pump measured during drug infusion; format: organism-based; details: in vivo, 0.5 h
Homo sapiens [9] = test: Toxicity in patient with severe malaria assessed as decrease of diastolic blood pressure at 12 g, iv for 30 mins via infusion pump; format: organism-based, Artery; details: in vivo, 0.5 h; in short: as §1
[10] = Terminal half life in patient with severe malaria administered as iv for 30 mins via infusion pump; format: ADME, organism-based; details: human, in vivo, read-out: beta t1/2 (converted)
In short: (§3)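 Half-lives came from a population model fitted in NONMEM (FOCE with interaction) to plasma HPLC levels from infused patients and from patients not given L-arginine. The model was two-compartment linear with first-order elimination and combined proportional and additive residual error. Baseline and natural recovery were fitted by a second-order polynomial. CV% was estimated by simulation assuming a log-normal distribution.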

[11] = Plasma concentration in patient with severe malaria at 12 g, iv for 30 mins via infusion pump; format: ADME, organism-based; details: human; in short: as §2
Homo sapiens [12] = test: Toxicity in patient with severe malaria assessed as inflammation at 3 to 12 g, iv for 30 mins via infusion pump; format: organism-based; details: in vivo, 0.5 h
[13] = Plasma concentration in patient with severe malaria at 3 g, iv for 30 mins via infusion pump; format: ADME, organism-based; details: human; in short: as §2
[14] = Primary phase half life in patient with severe malaria administered as iv for 30 mins via infusion pump; format: ADME, organism-based; details: human, in vivo, read-out: alphat1/2; in short: as §3
Homo sapiens [15] = test: Toxicity in patient with severe malaria assessed as decrease of systolic blood pressure at 12 g, iv for 30 mins via infusion pump; format: organism-based, Artery; details: in vivo, 0.5 h; in short: as §1

N=C(N)NCCC[C@H](N)C(=O)O [ARGININE]
Activity (Homo sapiens [1]): Non-toxic
Activity (Homo sapiens [2]): Non-toxic
concentration at 0.5 h [3]: 809 µM
Activity (Homo sapiens [4]): Non-toxic
Activity (Homo sapiens [5]): Non-toxic
Activity (Homo sapiens [6]): Non-toxic
Activity (Homo sapiens [7]): Non-toxic
Activity (Homo sapiens [8]): Non-toxic
Activity (Homo sapiens [9]): 5 mmHg
half-life [10]: 3.75 h
concentration at 0.5 h [11]: 1310 µM
Activity (Homo sapiens [12]): Non-toxic
concentration at 0.5 h [13]: 288 µM
half-life [14]: 0.25 h
Activity (Homo sapiens [15]): 5 mmHg

Reference: ChEMBL document CHEMBL1687716, “Pharmacokinetics of L-arginine in adults with moderately severe malaria” (Antimicrob Agents Chemother, 2008)
